Tests used:
Blood [1] = assay: Biodistribution in iv dosed rat blood after 2 mins; type: ADME, organism-based; conditions: in vivo
Procedure, shortened: (§1)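 [18F]-labeled tracer was given to rats under isoflurane anesthesia: 0.2 ml sterile water with 1 mg/mL BSA and 10–100 μCi, into the femoral vein. Three rats per group. Animals were killed by cervical dislocation under anesthesia at the stated time. Organs were removed, weighed and counted. Uptake was calculated as percent dose against a 1% aliquot of the injected dose counted alongside.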

Lung [2] = assay: Biodistribution in iv dosed rat lungs after 60 mins; type: ADME, organism-based; conditions: in vivo, 1 h; procedure, shortened: as §1
Heart [3] = assay: Biodistribution in iv dosed rat heart after 60 mins; type: ADME, organism-based; conditions: in vivo, 1 h; procedure, shortened: as §1
Nucleic Acid [4] = assay: Ratio of drug level in cortex to cerebellum in rat assessed as radioactivity after 240 mins; type: ADME, tissue-based; conditions: in vivo, 4 h
Kidney [5] = assay: Biodistribution in iv dosed rat kidney after 240 mins; type: ADME, organism-based; conditions: in vivo, 4 h; procedure, shortened: as §1
Heart [6] = assay: Biodistribution in iv dosed rat heart after 240 mins; type: ADME, organism-based; conditions: in vivo, 4 h; procedure, shortened: as §1
Lung [7] = assay: Biodistribution in iv dosed rat lungs after 2 mins; type: ADME, organism-based; conditions: in vivo; procedure, shortened: as §1
Zone of skin [8] = assay: Biodistribution in iv dosed rat skin after 240 mins; type: ADME, organism-based; conditions: in vivo, 4 h
Nucleic Acid [9] = assay: Ratio of drug level in striatum to cerebellum in rat assessed as radioactivity after 60 mins; type: ADME, tissue-based; conditions: in vivo, 1 h
Bone [10] = assay: Biodistribution in iv dosed rat bone after 30 mins; type: ADME, organism-based, Bone element; conditions: in vivo, 0.5 h; procedure, shortened: as §1
Brain [11] = assay: Biodistribution in iv dosed rat brain after 120 mins; type: ADME, organism-based; conditions: in vivo, 2 h; procedure, shortened: as §1
Nucleic Acid [12] = assay: Ratio of drug level in cortex to cerebellum in rat assessed as radioactivity after 60 mins; type: ADME, tissue-based; conditions: in vivo, 1 h
Muscle tissue = assay: Biodistribution in iv dosed rat muscle after 30 mins; type: ADME, organism-based; conditions: in vivo, 0.5 h; procedure, shortened: as §1
Lung [13] = assay: Biodistribution in iv dosed rat lungs after 30 mins; type: ADME, organism-based; conditions: in vivo, 0.5 h; procedure, shortened: as §1
Spleen = assay: Biodistribution in iv dosed rat spleen after 2 mins; type: ADME, organism-based; conditions: in vivo
Nucleic Acid [14] = assay: Ratio of drug level in cortex to cerebellum in rat assessed as radioactivity after 30 mins; type: ADME, tissue-based; conditions: in vivo, 0.5 h
Procedure, shortened: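 Groups of three normal rats under isoflurane received the [18F] tracer (10–100 μCi in 0.2 ml sterile water containing 1 mg/mL BSA) into the femoral vein. They were killed by cervical dislocation under anesthesia at the stated time. Cortex, striatum, hippocampus, hypothalamus and cerebellum were dissected, weighed and gamma-counted. %dose/g was set against a 100-fold diluted dose aliquot, and each region was divided by cerebellum.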

Kidney [15] = assay: Biodistribution in iv dosed rat kidney after 30 mins; type: ADME, organism-based; conditions: in vivo, 0.5 h; procedure, shortened: as §1
Nucleic Acid [16] = assay: Ratio of drug level in hypothalamus to cerebellum in rat after 120 mins; type: ADME, tissue-based; conditions: in vivo, 2 h
Procedure, shortened: (§2)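 Rats, 3 per group, given ¹⁸F tracer (10–100 μCi, 0.2 ml sterile water with 1 mg/mL BSA) into the femoral vein under isoflurane. Brain regions, including hypothalamus, striatum and cerebellum, dissected, weighed and counted. % dose/g calculated against a 1% diluted aliquot of the dose. Region/cerebellum ratio is region %dose/g divided by cerebellum %dose/g. SD of the ratio propagated from both means and SDs.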

Kidney [17] = assay: Biodistribution in iv dosed rat kidney after 120 mins; type: ADME, organism-based; conditions: in vivo, 2 h; procedure, shortened: as §1
Liver [18] = assay: Biodistribution in iv dosed rat liver after 120 mins; type: ADME, organism-based; conditions: in vivo, 2 h; procedure, shortened: as §1
Blood [19] = assay: Biodistribution in iv dosed rat blood after 30 mins; type: ADME, organism-based; conditions: in vivo, 0.5 h; procedure, shortened: as §1
Lung [20] = assay: Biodistribution in iv dosed rat lungs after 120 mins; type: ADME, organism-based; conditions: in vivo, 2 h; procedure, shortened: as §1
Nucleic Acid [21] = assay: Ratio of drug level in hippocampus to cerebellum in rat assessed as radioactivity after 240 mins; type: ADME, tissue-based; conditions: in vivo, 4 h
Blood [22] = assay: Biodistribution in iv dosed rat blood after 120 mins; type: ADME, organism-based; conditions: in vivo, 2 h; procedure, shortened: as §1
Striatum = assay: Biodistribution in iv dosed rat striatum assessed as radioactivity after 120 mins; type: ADME, organism-based; conditions: in vivo, 2 h
Liver [23] = assay: Biodistribution in iv dosed rat liver after 2 mins; type: ADME, organism-based; conditions: in vivo; procedure, shortened: as §1
Nucleic Acid [24] = assay: Ratio of drug level in hypothalamus to cerebellum in rat after 30 mins; type: ADME, tissue-based; conditions: in vivo, 0.5 h; procedure, shortened: as §2
Brain [25] = assay: Biodistribution in iv dosed rat brain after 60 mins; type: ADME, organism-based; conditions: in vivo, 1 h; procedure, shortened: as §1
Zone of skin [26] = assay: Biodistribution in iv dosed rat skin after 2 mins; type: ADME, organism-based; conditions: in vivo
Nucleic Acid [27] = assay: Ratio of drug level in hypothalamus to cerebellum in rat assessed as radioactivity after 60 mins; type: ADME, tissue-based; conditions: in vivo, 1 h
Bone [28] = assay: Biodistribution in iv dosed rat bone after 120 mins; type: ADME, organism-based, Bone element; conditions: in vivo, 2 h; procedure, shortened: as §1

Drug uptake (Blood [1]): 11.86 %ID
Drug uptake (Lung [2]): 1.4 %ID
Drug uptake (Heart [3]): 0.12 %ID
Ratio (Nucleic Acid [4]): 2.44
Drug uptake (Kidney [5]): 1.94 %ID
Drug uptake (Heart [6]): 0.04 %ID
Drug uptake (Lung [7]): 13.21 %ID
Drug uptake (Zone of skin [8]): 3.77 %ID
Ratio (Nucleic Acid [9]): 3.87
Drug uptake (Bone [10]): 7.11 %ID
Drug uptake (Brain [11]): 0.63 %ID
Ratio (Nucleic Acid [12]): 4.78
Drug uptake (Muscle tissue): 9.46 %ID
Drug uptake (Lung [13]): 2.25 %ID
Drug uptake (Spleen): 1.22 %ID
Ratio (Nucleic Acid [14]): 3.26
Drug uptake (Kidney [15]): 4.56 %ID
Ratio (Nucleic Acid [16]): 7.83
Drug uptake (Kidney [17]): 2.66 %ID
Drug uptake (Liver [18]): 7.68 %ID
Drug uptake (Blood [19]): 4.74 %ID
Drug uptake (Lung [20]): 0.53 %ID
Ratio (Nucleic Acid [21]): 2.14
Drug uptake (Blood [22]): 4.06 %ID
Drug uptake (Striatum): 0.36 % ID/g
Drug uptake (Liver [23]): 9.9 %ID
Ratio (Nucleic Acid [24]): 3.79
Drug uptake (Brain [25]): 1.21 %ID
Drug uptake (Zone of skin [26]): 8.78 %ID
Ratio (Nucleic Acid [27]): 5.52
Drug uptake (Bone [28]): 2.92 %ID
SMILES: CN(C)Cc1cc(OCC[18F])ccc1Sc1ccccc1N

— ChEMBL document CHEMBL1138354, “2-(2'-((dimethylamino)methyl)-4'-(fluoroalkoxy)-phenylthio)benzenamine derivatives as serotonin transporter imaging agents” (J Med Chem, 2007)
